# CHO parental Ca – counter-screen: ATP calcium response change in parental CHO cells | parental CHO-K1, ATP-induced calcium, Fluo-8 fluorescence | inhibition, % at 5.6 µM | 0.63% of 330,000 active | AID 463079;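 active = inhibition above that plate's mean sample inhibition plus 3 SD, cut at about 26% in these data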;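 also: 0% = ATP-challenged DMSO wells and 100% = DMSO wells without ATP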
#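 Test system: untransfected parental CHO cell line. Compound: one dose, 5.6 µM nominal. Detection: intracellular calcium via Fluo-8 no-wash fluorescent dye. Measure: % inhibition. Benchmarks: ATP-challenged DMSO wells low, unchallenged DMSO wells high.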
# OX1R antag-1 – antagonists of human orexin 1 receptor | O43613 | CHO/OX1R cells, Fluo-8 calcium fluorescence, orexin A | inhibition, % at 5 µM | 0.43% of 330,000 active | AID 434989;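 active = inhibition above its plate's threshold, mean inhibition of all tested compounds on the plate plus 3 SD, cut at about 37% in these data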;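 also: 0% = orexin A challenge wells and 100% = SB-334867-A antagonist wells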
# GalR3 antagonist – blocks the human galanin receptor 3; O60755; AID 651719; HEK293 GalR3-CNG cAMP membrane potential fluorescence; galR3 body fused to GalR1 C-terminus; inhibition, % at 3 µM; 0.44% of 360,000 active;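 active = inhibition above the screen-wide average plus 3 SD, cut at about 13% in these data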;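 also: forskolin and galanin both at EC90 stimulate the cells; cAMP rise reported by CNG channel membrane potential dye signal; 0% = forskolin plus galanin with DMSO and 100% = forskolin alone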
# Target sequence (O60755 1-299 limits assumed): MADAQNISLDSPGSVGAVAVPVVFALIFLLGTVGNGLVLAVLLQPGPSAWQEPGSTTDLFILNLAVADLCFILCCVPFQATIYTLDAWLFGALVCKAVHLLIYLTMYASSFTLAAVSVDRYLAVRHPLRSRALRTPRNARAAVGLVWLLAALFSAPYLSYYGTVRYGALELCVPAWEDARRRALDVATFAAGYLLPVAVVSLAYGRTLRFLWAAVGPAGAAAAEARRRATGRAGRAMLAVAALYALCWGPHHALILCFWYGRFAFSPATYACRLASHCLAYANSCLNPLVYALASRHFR
# GPR7 antagonist – blocks human GPR7 receptor signaling; GPR7-expressing cells, fluorescence antagonist assay; 1.1% of 290,000 active; P48145; inhibition, % at 4.4 µM; in the data active = inhibition above about 16%, passing the limit was not always enough;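 also: cells stimulated with the agonist NPW; 0% = agonist with vehicle and 100% = vehicle without agonist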
# OX1R antag-2 – blocks the human orexin 1 receptor; OX1R-expressing cells, FRET antagonist read-out; inhibition, % at 6.6 µM; 1.8% of 330,000 active; in the data active = inhibition mostly above about 38%, no sharp cut-off; inactive = mostly below about 40%;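 also: 0% = agonist challenge alone and 100% = reference antagonist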
# OX1R Fluo8 conf – OX1R (human) antagonism, confirmed; shares compounds with OX1R antag-1; CHO/OX1R cells, orexin A calcium Fluo-8 fluorescence; inhibition, % at 5 µM; 38% of 1,100 active; AID 492963; in the data active = inhibition above about 29%;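 also: 0% = agonist challenge alone and 100% = reference antagonist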
# CHO Ca counter – signal in parental CHO cells, OX1R antagonist counter-screen. parental CHO-K1, ATP-induced calcium, Fluo-8 fluorescence. 9.3% of 1,100 active. AID 492965. inhibition, % at 5.6 µM. shares compounds with OX1R antag-1;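 active = inhibition above a per-plate limit, the mean inhibition of that plate's test compounds plus 3 SD, cut at about 25% in these data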;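 also: 0% = ATP challenge with DMSO and 100% = DMSO without ATP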
# OX1R HTRF confirm – OX1R (human) antagonism, HTRF confirmed | shares compounds with OX1R antag-2 | OX1R-expressing cells, HTRF antagonist assay | inhibition, % at 6.6 µM | 49% of 1,800 active; in the data active = inhibition above about 55%;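 also: CHO cells expressing OX1R stimulated with orexin A at about EC80; 0% = agonist challenge alone and 100% = reference antagonist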
# CHO-K1 HTRF – counter-screen for OX1R antagonists: effect in parental CHO-K1 cells; shares compounds with OX1R antag-2; HTRF counterscreen; inhibition, % at 6.6 µM; 48% of 1,800 active; AID 493232; in the data active = inhibition above about 17%;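 also: 0% = agonist challenge with vehicle and 100% = vehicle alone without agonist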
# Active calls of the source: *; . = no result shown. An excerpt weighted towards active compounds, which were near 3.1% of everything screened.
SMILES,CHO parental Ca,OX1R antag-1,GalR3 antagonist,GPR7 antagonist,OX1R antag-2,OX1R Fluo8 conf,CHO Ca counter,OX1R HTRF confirm,CHO-K1 HTRF
O=C(O)c1ccc2c(c1)C(=O)N(c1cc([N+](=O)[O-])ccn1)C2=O,5,0,-6,-18,19,.,.,.,.
COc1ccc(N=Cc2oc3ccc4ccccc4c3c2O)cc1,14,25,-5,-1,58*,27,20,67*,12
O=C(Nc1ccc(F)cc1F)c1cc(Cl)sc1Cl,-22,-14,-11,-1,-7,.,.,.,.
O=C(N/N=C/C(Br)=C/c1ccccc1)c1cc(-c2ccco2)[nH]n1,-12,26,-8,1,73*,50*,7,87*,9
COc1cccc(NC(=O)[C@@H]2CCCN2S(=O)(=O)c2cccc3cccnc23)c1,-15,47*,-8,.,84*,50*,6,84*,1
N#Cc1c(Nc2ccccc2)sc(C(=O)c2ccc(F)cc2)c1N,-1,-17,-7,-9,19,.,.,.,.
OCC1(CCCc2ccccc2)CCN(C2CCSCC2)CC1,-9,-32,-5,17,9,.,.,.,.
O=c1c2ccccc2oc2c1ccc1ccccc12,-35,55*,.,.,90*,23,-21,68*,-6
O=C(O)CCn1c(SCCOc2ccccc2)nc2ccccc21,-8,58*,-5,7,87*,32*,0,75*,9
CCC(NC(=O)c1cc(COc2ccc(OC)cc2Cl)on1)c1ccncc1 (centres undefined),-15,-12,-3,9,4,.,.,.,.
COc1c(C)cc(C(=O)C2CCCN(C(=O)c3cc(C)on3)C2)cc1C (centres undefined),-26,-14,-8,-12,27,.,.,.,.
CC(Oc1ccc2c3c(c(=O)oc2c1)CCCC3)C(=O)NCc1ccccn1 (centres undefined),-26,54*,3,-8,20,-11,-14,.,.
Cc1ccc(NC(=O)c2ccc(S(=O)(=O)NCc3cccnc3)cc2)cc1C,-20,-24,-3,-10,11,.,.,.,.
O=C(Nc1ccc(F)cc1)C1CCCN1S(=O)(=O)c1ccc(Br)cc1 (centres undefined),-19,32,-6,-14,81*,38*,-10,89*,-4
CCOc1ccccc1N(CC(=O)NCCSCc1ccco1)S(=O)(=O)c1ccccc1,-21,43*,-4,11,84*,47*,-24,80*,-1
Nc1nc(CN2CCN(c3ccccc3)CC2)nc(N2CCCc3ccccc32)n1,-17,-31,-1,-15,10,.,.,.,.
Cn1ncc([N+](=O)[O-])c1C(=O)Nc1nccs1,-9,-15,-11,-3,19,.,.,.,.
Cn1c(CNC(=O)c2ccco2)nnc1SCC(=O)Nc1ccccc1Cl,2,-13,-2,.,9,.,.,.,.
O=C(Cc1c(F)cccc1Cl)NCc1cccnc1,-3,-8,-6,-2,-4,.,.,.,.
CN1CCC(N(C)C(=O)/C(C#N)=C\c2ccc(OC(F)F)cc2)CC1,.,.,-7,.,.,.,.,.,.
Cc1cccc(OCCSc2nc3ccccc3n2CCC(=O)O)c1,-3,32,-9,0,97*,35*,3,83*,5
COc1ccc(/C(N)=N/OC(=O)/C=C/c2ccccc2)cc1,-18,-20,-3,-2,7,.,.,.,.
NC(=O)CSc1nc(-c2ccccc2)nc2ccccc12,-10,-10,-10,7,22,.,.,.,.
COc1ccc(-c2nc3ccccc3s2)cc1O,-5,85*,-7,-6,112*,37*,-2,98*,-5
Cc1ccsc1C(=O)OCC(=O)N(Cc1ccccc1)C(C)C,-27,40*,-5,.,76*,25,-7,68*,-2
CS(=O)(=O)c1ccccc1-c1nnc(NC(=O)C2=COCCO2)o1,-19,0,-2,.,13,.,.,.,.
